Results as given in ChEMBL document CHEMBL5038593, “Rational Design and Synthesis of Novel Dual PROTACs for Simultaneous Degradation of EGFR and PARP” (J Med Chem, 2021).
Each block holds one compound with its values, some of them ahead of it. The source made the active and inactive calls. The calls are words filed in the database; no cut-off is given here.

How the values were obtained:
[1] = target: T1, Protein cereblon/Epidermal growth factor receptor (Homo sapiens) (UniProt P00533+Q96SW2); test: Protac activity at CRBN/EGFR in human SW1990 cells assessed as induction of EGFR degradation at 1 to 50 uM incubated for 24 hrs by Western blot analysis; format: cell-based; settings: dose 1-50 µM
Outline: (§1)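 SW1990 cells grown in high-glucose DMEM (25 mM glucose) with 10% FBS, 5% CO₂, 37 °C. Seeded and left 24 h, then exposed to DMSO or compound. Cells washed in PBS, lysed in RIPA, and cleared at 13 000 rpm for 15 min. Protein measured by BCA. 20−40 μg run on 10% SDS-PAGE, moved to PVDF, blocked 1 h in 5% milk or BSA, primary antibodies 1:1000 overnight at 4 °C, ECL detection.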

[2] = target: T2, Protein cereblon/Poly [ADP-ribose] polymerase 1 (Homo sapiens) (UniProt P09874+Q96SW2); test: Protac activity at CRBN/PARP-1 in human SW1990 cells assessed as induction of PARP-1 degradation at 1 to 50 uM incubated for 24 hrs by Western blot analysis; format: cell-based; settings: dose 1-50 µM; outline: as §1
NCI-H1299 = test: cells; format: functional, cell-based; settings: Homo sapiens, NCI-H1299, 72 h
[3] = target: T1, Protein cereblon/Epidermal growth factor receptor (Homo sapiens); test: Protac activity at CRBN/EGFR in human SW1990 cells assessed as induction of EGFR degradation at 5 uM measured after 6 to 48 hrs by Western blot analysis; format: cell-based; settings: time 6-48 hrs, TDE = time-dependent effect; outline: as §1
[4] = target: T2, Protein cereblon/Poly [ADP-ribose] polymerase 1 (Homo sapiens); test: Protac activity at CRBN/PARP-1 in human SW1990 cells assessed as induction of PARP-1 degradation at 5 uM measured after 6 to 48 hrs by Western blot analysis; format: cell-based; settings: time 6-48 hrs, TDE = time-dependent effect; outline: as §1
[5] = target: Poly [ADP-ribose] polymerase 1 (Homo sapiens, UniProt P09874); test: Binding affinity to human GST-tagged PARP-1 ART domain (788 to 1014 residues) expressed in Escherichia coli BL21 (DE3) assessed as dissociation constant incubated for 30 mins by microscale thermophoresis analysis
[6] = target: T2, Protein cereblon/Poly [ADP-ribose] polymerase 1 (Homo sapiens); test: Protac activity at CRBN/PARP-1 in human SW1990 cells assessed as decrease of PARP-1 expression level at 1 to 50 uM pretreated with proteasome inhibitor MG132 for 4 hr followed by incubation with compound for 24 hrs by Western blot analysis; format: cell-based; settings: dose 1-50 µM; outline: as §1
[7] = target: T1, Protein cereblon/Epidermal growth factor receptor (Homo sapiens); test: Protac activity at CRBN/EGFR in human SW1990 cells assessed as decrease in EGFR expression level at 1 to 50 uM pretreated with proteasome inhibitor MG132 for 4 hr followed by incubation with compound for 24 hrs by Western blot analysis; format: cell-based; settings: dose 1-50 µM; outline: as §1
[8] = target: Epidermal growth factor receptor (Homo sapiens, UniProt P00533); test: biochemical; format: cell-based
[9] = target: T3, von Hippel-Lindau disease tumor suppressor/Poly [ADP-ribose] polymerase 1 (Homo sapiens) (UniProt P09874+P40337); test: Protac activity at VHL/PARP-1 in human A-431 cells assessed as induction of PARP-1 degradation at 0.8 to 20 uM incubated for 36 hrs by Western blot analysis; format: cell-based; settings: dose 0.8-20 µM
[10] = target: T3, von Hippel-Lindau disease tumor suppressor/Poly [ADP-ribose] polymerase 1 (Homo sapiens); test: Protac activity at VHL/PARP-1 in human NCI-H1299 cells assessed as induction of PARP degradation at 0.47 uM incubated for 36 hrs by Western blot analysis relative to control
[11] = target: T3, von Hippel-Lindau disease tumor suppressor/Poly [ADP-ribose] polymerase 1 (Homo sapiens); test: Protac activity at VHL/PARP-1 in human NCI-H1299 cells assessed as decrease of PARP-1 degradation at up to 15 uM pretreated with proteasome inhibitor MG132 for 4 hr followed by incubation with compound for 6 hrs by Western blot analysis; format: cell-based; settings: dose microM <=15, time 6.0 hrs
Outline: (§2)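 NCI-H1299 cells grown in high-glucose DMEM with 10% FBS at 37 °C, 5% CO₂. Compound given after 24 h seeding. Lysis in RIPA, BCA protein assay, 20−40 μg on 10% SDS-PAGE, PVDF transfer, primary antibodies 1:1000 overnight at 4 °C, ECL. EGFR, p-EGFR and PARP probed.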

[12] = target: T4, von Hippel-Lindau disease tumor suppressor/Epidermal growth factor receptor (Homo sapiens) (UniProt P00533+P40337); test: Protac activity at VHL/EGFR in human NCI-H1299 cells assessed as induction of EGFR degradation by measuring reduction in p-EGFR level at 15 uM incubated for 36 hrs by Western blot analysis; format: cell-based; outline: as §2
[13] = target: T4, von Hippel-Lindau disease tumor suppressor/Epidermal growth factor receptor (Homo sapiens); test: Protac activity at VHL/EGFR in human A-431 cells assessed as induction of EGFR degradation at 0.8 to 20 uM incubated for 36 hrs by Western blot analysis; format: cell-based; settings: dose 0.8-20 µM
[14] = target: T3, von Hippel-Lindau disease tumor suppressor/Poly [ADP-ribose] polymerase 1 (Homo sapiens); test: Protac activity at VHL/PARP-1 in human NCI-H1299 cells assessed as induction of PARP degradation at 4 uM incubated for 6 hrs by Western blot analysis; format: cell-based; outline: as §2
[15] = target: T4, von Hippel-Lindau disease tumor suppressor/Epidermal growth factor receptor (Homo sapiens); test: Protac activity at VHL/EGFR in human NCI-H1299 cells assessed as decrease in EGFR degradation at up to 15 uM pretreated with proteasome inhibitor MG132 for 4 hr followed by incubation with compound for 6 hrs by Western blot analysis; format: cell-based; settings: dose microM <=15, time 6.0 hrs; outline: as §2
[16] = target: T4, von Hippel-Lindau disease tumor suppressor/Epidermal growth factor receptor (Homo sapiens); test: Protac activity at VHL/EGFR in human NCI-H1299 cells assessed as induction of EGFR degradation at 4 uM incubated for 6 hrs by Western blot analysis; format: cell-based; outline: as §2

T1 sequence (P00533 25-1210 limits assumed): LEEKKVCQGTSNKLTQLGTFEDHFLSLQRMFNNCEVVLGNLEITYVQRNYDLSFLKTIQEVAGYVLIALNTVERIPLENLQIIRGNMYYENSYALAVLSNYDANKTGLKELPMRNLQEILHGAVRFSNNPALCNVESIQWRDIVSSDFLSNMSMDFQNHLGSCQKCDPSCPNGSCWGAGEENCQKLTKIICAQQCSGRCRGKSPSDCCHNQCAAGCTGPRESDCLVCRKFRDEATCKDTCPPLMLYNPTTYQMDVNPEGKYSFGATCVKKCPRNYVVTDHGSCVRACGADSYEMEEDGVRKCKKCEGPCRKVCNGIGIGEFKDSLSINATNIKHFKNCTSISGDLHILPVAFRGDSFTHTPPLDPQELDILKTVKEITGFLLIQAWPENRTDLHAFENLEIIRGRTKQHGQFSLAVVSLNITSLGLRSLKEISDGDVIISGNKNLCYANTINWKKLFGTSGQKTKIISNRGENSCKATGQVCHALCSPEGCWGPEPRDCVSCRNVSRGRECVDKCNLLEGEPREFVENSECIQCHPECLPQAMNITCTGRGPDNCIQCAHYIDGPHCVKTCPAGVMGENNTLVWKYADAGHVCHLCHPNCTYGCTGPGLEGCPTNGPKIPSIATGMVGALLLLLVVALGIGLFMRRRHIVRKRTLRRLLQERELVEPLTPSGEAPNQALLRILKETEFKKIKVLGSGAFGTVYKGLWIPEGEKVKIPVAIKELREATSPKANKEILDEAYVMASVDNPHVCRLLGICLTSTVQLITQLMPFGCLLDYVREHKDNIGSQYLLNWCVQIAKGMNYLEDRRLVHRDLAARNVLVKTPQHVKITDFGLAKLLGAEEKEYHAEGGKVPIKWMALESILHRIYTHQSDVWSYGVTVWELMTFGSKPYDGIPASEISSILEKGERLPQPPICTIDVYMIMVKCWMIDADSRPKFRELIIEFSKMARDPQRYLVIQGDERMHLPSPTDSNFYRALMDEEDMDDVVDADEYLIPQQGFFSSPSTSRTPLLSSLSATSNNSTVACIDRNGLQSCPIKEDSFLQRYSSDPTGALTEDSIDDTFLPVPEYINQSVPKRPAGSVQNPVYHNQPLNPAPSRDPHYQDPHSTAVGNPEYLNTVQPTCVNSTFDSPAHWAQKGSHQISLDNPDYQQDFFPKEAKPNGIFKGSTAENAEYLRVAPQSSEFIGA
T1 sequence (Q96SW2 whole entry partner): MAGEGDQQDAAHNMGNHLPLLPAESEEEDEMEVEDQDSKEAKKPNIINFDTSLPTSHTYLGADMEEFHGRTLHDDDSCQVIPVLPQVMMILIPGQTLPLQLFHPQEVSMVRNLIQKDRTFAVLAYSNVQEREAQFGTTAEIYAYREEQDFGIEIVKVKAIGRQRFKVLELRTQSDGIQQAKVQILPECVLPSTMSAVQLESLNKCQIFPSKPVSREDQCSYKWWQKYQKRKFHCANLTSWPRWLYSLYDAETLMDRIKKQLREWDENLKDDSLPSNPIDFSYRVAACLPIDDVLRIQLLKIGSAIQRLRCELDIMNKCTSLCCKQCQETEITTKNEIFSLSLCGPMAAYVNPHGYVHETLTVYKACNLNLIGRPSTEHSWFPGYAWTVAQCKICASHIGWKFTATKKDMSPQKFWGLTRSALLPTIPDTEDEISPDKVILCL
T4 sequence (P00533 25-1210 limits assumed): as the sequence (P00533 25-1210 limits assumed) above
T4 sequence (P40337 whole entry partner): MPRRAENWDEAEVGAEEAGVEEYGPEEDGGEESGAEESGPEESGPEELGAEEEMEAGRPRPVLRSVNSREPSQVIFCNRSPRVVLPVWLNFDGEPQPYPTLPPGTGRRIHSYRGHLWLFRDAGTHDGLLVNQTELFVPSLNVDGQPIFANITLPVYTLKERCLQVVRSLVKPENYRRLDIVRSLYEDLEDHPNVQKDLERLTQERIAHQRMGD
T2 sequence (P09874 2-1014 limits assumed): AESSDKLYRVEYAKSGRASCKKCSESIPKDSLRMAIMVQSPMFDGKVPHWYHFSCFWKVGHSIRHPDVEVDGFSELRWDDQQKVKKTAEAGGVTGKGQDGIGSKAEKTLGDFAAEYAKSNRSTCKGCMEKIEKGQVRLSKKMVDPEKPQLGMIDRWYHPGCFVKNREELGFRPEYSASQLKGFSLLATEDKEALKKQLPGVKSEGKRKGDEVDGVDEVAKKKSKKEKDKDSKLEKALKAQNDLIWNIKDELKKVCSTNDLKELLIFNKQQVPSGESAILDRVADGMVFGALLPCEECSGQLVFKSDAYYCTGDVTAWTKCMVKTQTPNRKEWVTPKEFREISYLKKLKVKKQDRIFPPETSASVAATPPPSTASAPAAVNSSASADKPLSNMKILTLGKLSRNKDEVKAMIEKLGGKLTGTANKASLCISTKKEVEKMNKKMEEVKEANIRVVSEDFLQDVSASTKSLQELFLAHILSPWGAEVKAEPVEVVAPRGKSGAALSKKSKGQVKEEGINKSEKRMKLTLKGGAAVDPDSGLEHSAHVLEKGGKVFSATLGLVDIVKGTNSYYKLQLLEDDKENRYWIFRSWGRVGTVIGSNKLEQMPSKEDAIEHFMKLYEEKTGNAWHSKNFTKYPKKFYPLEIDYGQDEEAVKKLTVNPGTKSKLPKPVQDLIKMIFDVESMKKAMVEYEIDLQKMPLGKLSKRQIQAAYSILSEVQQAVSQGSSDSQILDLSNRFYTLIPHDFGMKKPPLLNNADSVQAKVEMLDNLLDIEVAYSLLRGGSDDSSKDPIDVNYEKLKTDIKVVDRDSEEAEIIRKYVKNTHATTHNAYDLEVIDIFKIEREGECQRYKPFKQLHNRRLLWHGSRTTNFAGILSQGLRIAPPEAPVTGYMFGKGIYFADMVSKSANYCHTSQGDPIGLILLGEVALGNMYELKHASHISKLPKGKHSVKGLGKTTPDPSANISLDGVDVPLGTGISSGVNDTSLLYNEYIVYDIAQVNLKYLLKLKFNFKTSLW
T2 sequence (Q96SW2 whole entry partner): as the sequence (Q96SW2 whole entry partner) above
Poly [ADP-ribose] polymerase 1, sequence (P09874 whole entry, the tested form may be a part): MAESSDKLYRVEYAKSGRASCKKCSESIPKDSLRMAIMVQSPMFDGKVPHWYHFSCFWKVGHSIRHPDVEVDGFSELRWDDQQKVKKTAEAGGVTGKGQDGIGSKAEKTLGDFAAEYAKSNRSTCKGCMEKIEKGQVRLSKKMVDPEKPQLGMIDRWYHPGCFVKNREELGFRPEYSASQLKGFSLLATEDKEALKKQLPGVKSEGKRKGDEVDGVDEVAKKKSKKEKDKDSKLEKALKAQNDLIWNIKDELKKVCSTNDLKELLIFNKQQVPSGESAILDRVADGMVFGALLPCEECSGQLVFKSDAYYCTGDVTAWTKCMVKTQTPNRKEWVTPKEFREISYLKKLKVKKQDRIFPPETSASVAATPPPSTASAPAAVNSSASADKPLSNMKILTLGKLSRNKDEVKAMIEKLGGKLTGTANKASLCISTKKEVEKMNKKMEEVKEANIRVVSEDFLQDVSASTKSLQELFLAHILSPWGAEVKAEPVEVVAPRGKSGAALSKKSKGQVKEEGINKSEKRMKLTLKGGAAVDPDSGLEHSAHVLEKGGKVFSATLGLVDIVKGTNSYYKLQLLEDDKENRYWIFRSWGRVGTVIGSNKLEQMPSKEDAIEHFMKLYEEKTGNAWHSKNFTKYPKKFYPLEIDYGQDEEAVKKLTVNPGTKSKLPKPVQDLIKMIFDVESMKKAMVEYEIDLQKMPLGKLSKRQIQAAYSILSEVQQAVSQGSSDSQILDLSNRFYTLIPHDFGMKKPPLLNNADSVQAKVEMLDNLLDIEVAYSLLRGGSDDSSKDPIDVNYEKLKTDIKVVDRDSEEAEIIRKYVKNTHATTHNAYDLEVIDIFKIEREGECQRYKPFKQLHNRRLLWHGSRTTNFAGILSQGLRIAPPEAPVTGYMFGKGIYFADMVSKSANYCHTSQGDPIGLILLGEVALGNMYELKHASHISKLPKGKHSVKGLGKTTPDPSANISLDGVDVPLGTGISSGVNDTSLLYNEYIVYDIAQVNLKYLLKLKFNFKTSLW

Structure (SMILES): O=C(c1cc(Cc2n[nH]c(=O)c3ccccc23)ccc1F)N1CCN(C(=O)C2CC2)CC1 [OLAPARIB]
IC50 (NCI-H1299): 35.9 µM

Structure (SMILES): O=C1CCC(N2C(=O)c3cccc(NCCOCCn4cc(CCC(=O)N5CCN(C(=O)c6cc(Cc7n[nH]c(=O)c8ccccc78)ccc6F)CC5)nn4)c3C2=O)C(=O)N1 (centres undefined)
Activity [1]: Active
Activity [2]: Active

Structure (SMILES): COc1cc2ncnc(Nc3ccc(F)c(Cl)c3)c2cc1OCCCC(=O)NCc1cn(CCOCCNc2cccc3c2C(=O)N(C2CCC(=O)NC2=O)C3=O)nn1 (centres undefined)
Activity [1]: Active

Structure (SMILES): COc1cc2ncnc(Nc3ccc(F)c(Cl)c3)c2cc1OCCCCCC(=O)NC(COCc1cn(CCCC(=O)N[C@H](C(=O)N2C[C@H](O)C[C@H]2C(=O)NCc2ccc(-c3scnc3C)cc2)C(C)(C)C)nn1)C(=O)NCCCCCC(=O)N1CCN(C(=O)c2cc(Cc3n[nH]c(=O)c4ccccc34)ccc2F)CC1 (some centres undefined)
Activity [9]: Active
Activity [10]: 50%
Activity [11]: Active
Kd [5]: 12.8 µM
Activity [12]: Active
IC50 (NCI-H1299): 19.9 µM
Activity [13]: Active
Activity [14]: Active
Activity [15]: Active
Activity [16]: Active
Kd [8]: 5.47 µM

Second part, the compound after the results:

Activity [1]: Active
Activity [2]: Active
Structure (SMILES): COc1cc2ncnc(Nc3ccc(F)c(Cl)c3)c2cc1OCCCC(=O)NC(COCc1cn(CCOCCNc2cccc3c2C(=O)N(C2CCC(=O)NC2=O)C3=O)nn1)C(=O)NCCCC(=O)N1CCN(C(=O)c2cc(Cc3n[nH]c(=O)c4ccccc34)ccc2F)CC1 (centres undefined)

Activity [1]: Active
Activity [2]: Active
Structure (SMILES): COc1cc2ncnc(Nc3ccc(F)c(Cl)c3)c2cc1OCCCC(=O)NC(COCc1cn(CCOCCNc2cccc3c2C(=O)N(C2CCC(=O)NC2=O)C3=O)nn1)C(=O)N1CCN(C(=O)c2cc(Cc3n[nH]c(=O)c4ccccc34)ccc2F)CC1 (centres undefined)

Activity [3]: Tde
Activity [4]: Tde
Kd [5]: 7.89 µM
Activity [1]: Active
Activity [6]: Active
Activity [2]: Active
Activity [7]: Active
Kd [8]: 2.74 µM
Structure (SMILES): COc1cc2ncnc(Nc3ccc(F)c(Cl)c3)c2cc1OCC(=O)NC(Cc1ccc(OCc2cn(CCOCCNc3cccc4c3C(=O)N(C3CCC(=O)NC3=O)C4=O)nn2)cc1)C(=O)N1CCN(C(=O)c2cc(Cc3n[nH]c(=O)c4ccccc34)ccc2F)CC1 (centres undefined)

Activity [1]: Active
Activity [2]: Active
Structure (SMILES): COc1cc2ncnc(Nc3ccc(F)c(Cl)c3)c2cc1OCCCCCC(=O)NC(COCc1cn(CCOCCOCCNc2cccc3c2C(=O)N(C2CCC(=O)NC2=O)C3=O)nn1)C(=O)NCCCCCC(=O)N1CCN(C(=O)c2cc(Cc3n[nH]c(=O)c4ccccc34)ccc2F)CC1 (centres undefined)
